ChEMBL document CHEMBL1156534, “Hemopressin is an inverse agonist of CB1 cannabinoid receptors” (Proc Natl Acad Sci U S A, 2007)
Active and inactive are the calls of the source.

Experiments:
[1] = target: Mu-type opioid receptor (Homo sapiens) (UniProt P35372); assay: Antagonist activity at mu opioid receptor expressed in HEK293 cells assessed as blockade of secreted alkaline phosphatase activity at 1 uM after 6 hrs relative to control; assay type: functional, cell-based
In short: (§1)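 HEK-293 cells transiently co-transfected with pCRE-SeAP and a Flag-tagged receptor, 30,000 cells/well on poly-L-lysine. They were serum-starved 16–18 h, then exposed 6 h in serum-free medium to 10 μM forskolin (omitted for β2) plus the receptor agonist (100 nM), with or without peptide (1 μM). Heat-treated supernatant SeAP was read by CSPD chemiluminescence. Mean ± SEM, n = 6.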

[2] = target: T1, B2 bradykinin receptor (Homo sapiens) (UniProt P30411); assay: Antagonist activity at B2 bradykinin receptor expressed in SKNSH cells at 100 nM by ELISA; assay type: functional, cell-based; parameters: scale not given: the % may be the effect or the level left
T1 sequence (whole entry): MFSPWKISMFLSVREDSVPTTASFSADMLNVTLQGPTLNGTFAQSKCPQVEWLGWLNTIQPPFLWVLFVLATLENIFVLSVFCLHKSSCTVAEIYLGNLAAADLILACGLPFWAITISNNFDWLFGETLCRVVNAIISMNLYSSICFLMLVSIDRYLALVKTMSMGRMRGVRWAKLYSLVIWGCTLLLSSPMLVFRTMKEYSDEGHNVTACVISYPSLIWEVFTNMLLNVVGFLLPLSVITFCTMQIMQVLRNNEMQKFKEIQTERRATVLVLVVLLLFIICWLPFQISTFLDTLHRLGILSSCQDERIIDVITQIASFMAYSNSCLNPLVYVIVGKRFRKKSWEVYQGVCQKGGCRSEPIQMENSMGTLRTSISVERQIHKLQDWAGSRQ

[3] = target: T2, Type-1 angiotensin II receptor (Homo sapiens) (UniProt P30556); assay: Antagonist activity at AT1 angiotensin receptor expressed in SKNSH cells assessed as blockade of angiotensin 2-induced increase in antibody recognition at 100 nM by ELISA relative to control; assay type: functional, cell-based; parameters: scale not given: the % may be the effect or the level left
T2 sequence (whole entry): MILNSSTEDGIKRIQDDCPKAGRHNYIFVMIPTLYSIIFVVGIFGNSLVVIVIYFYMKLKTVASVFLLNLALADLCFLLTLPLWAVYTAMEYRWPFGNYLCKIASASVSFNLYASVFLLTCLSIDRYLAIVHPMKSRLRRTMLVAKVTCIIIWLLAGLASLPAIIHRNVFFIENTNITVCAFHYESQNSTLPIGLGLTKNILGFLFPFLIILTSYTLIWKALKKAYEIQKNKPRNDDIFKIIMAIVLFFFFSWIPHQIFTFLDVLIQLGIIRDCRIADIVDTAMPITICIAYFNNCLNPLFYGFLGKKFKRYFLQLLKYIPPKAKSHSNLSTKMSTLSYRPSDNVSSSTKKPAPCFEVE

[4] = target: Cannabinoid receptor 1 (Rattus norvegicus) (UniProt P20272); assay: Antagonist activity at Long-Evans rat striatal membrane CB1 receptor assessed as blockade of Hu210-induced increase in GTPgammaS binding; assay type: functional
In short: (§2)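 Membranes (10 μg) came from striatum (CB1) or spleen (CB2). They were tested in GTPγS-binding or adenylyl cyclase assays with Hu-210 and test ligand (0–1 μM), or with Hu-210 curves with or without 10 μM peptide; a 1 μM single-point combination was also used. Mean ± SE of triplicates.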

[5] = target: Cannabinoid receptor 1 (Rattus norvegicus) (UniProt P20272); assay: Antagonist activity at Long-Evans rat striatal membrane CB1 receptor assessed as blockade of Hu210-mediated decrease in adenylate cyclase activity; assay type: functional; in short: as §2
Cannabinoid receptor 1 = Cannabinoid receptor 1 (Rattus norvegicus, UniProt P20272); assay: Displacement of [3H]SR141716 from Long-Evans rat striatal membrane CB1 receptor
[6] = target: Mu-type opioid receptor (Homo sapiens) (UniProt P35372); assay: Antagonist activity at mu opioid receptor expressed in HEK293 cells assessed as blockade of DAMGO-mediated decrease in secreted alkaline phosphatase activity at 1 uM after 6 hrs relative to control; assay type: functional, cell-based; in short: as §1
[7] = target: T3, Alpha-2A adrenergic receptor (Homo sapiens) (UniProt P08913); assay: Antagonist activity at alpha2A adrenergic receptor expressed in SKNSH cells at 100 nM by ELISA relative to control; assay type: functional, cell-based; parameters: scale not given: the % may be the effect or the level left
T3 sequence (whole entry): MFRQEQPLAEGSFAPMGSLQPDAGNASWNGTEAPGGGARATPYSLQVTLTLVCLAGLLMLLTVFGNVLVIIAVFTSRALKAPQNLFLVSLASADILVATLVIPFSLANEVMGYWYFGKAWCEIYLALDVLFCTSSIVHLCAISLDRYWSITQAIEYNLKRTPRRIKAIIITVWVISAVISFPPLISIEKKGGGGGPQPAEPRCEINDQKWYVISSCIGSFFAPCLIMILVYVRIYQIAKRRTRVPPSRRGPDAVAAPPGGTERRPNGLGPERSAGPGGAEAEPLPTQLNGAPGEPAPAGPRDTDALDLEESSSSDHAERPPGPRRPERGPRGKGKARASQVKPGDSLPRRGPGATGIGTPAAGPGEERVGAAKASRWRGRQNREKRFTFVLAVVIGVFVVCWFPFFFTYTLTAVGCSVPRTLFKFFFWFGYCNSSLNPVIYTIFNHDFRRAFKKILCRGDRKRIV

[8] = target: Cannabinoid receptor 1 (Homo sapiens) (UniProt P21554); assay: Antagonist activity at CB1 receptor expressed in HEK293 cells assessed as blockade of secreted alkaline phosphatase activity at 1 uM after 6 hrs relative to control; assay type: functional, cell-based
In short: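 HEK-293 cells transfected with 5 μg pCRE-SeAP plus 1 μg Flag-tagged CB₁ or CB₂ receptor, 30,000 cells/well, serum-starved 16–18 h. Stimulated 6 h in serum-free medium with 10 μM forskolin and 100 nM agonist, without or with 1 μM test peptide. Supernatant diluted in pH 7.2 buffer, heated 65°C 20 min, then CSPD chemiluminescence read. Mean ± SEM, n = 6.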

[9] = target: Beta-2 adrenergic receptor (Homo sapiens) (UniProt P07550); assay: Antagonist activity at beta2 adrenergic receptor expressed in HEK293 cells assessed as blockade of secreted alkaline phosphatase activity at 1 uM after 6 hrs relative to control; assay type: functional, cell-based; in short: as §1
[10] = target: Delta-type opioid receptor (Homo sapiens) (UniProt P41143); assay: Antagonist activity at delta opioid receptor expressed in SKNSH cells at 100 nM by ELISA relative to control; assay type: functional, cell-based; parameters: scale not given: the % may be the effect or the level left
Rattus norvegicus [11] = assay: Antihyperalgesic effects in Wistar rat assessed as reduction of carrageenan-induced paw pressure at 0.5 ug/kg, intrathecal after 3 hrs; assay type: functional, organism-based
In short: (§3)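 Male Wistar rats (200 g) received carrageenan 200 μg/paw intraplantar in saline into the right hind paw. Peptide was given at the same time: intraplantar 10 μg/paw, intrathecal 0.5 or 5 μg/kg, or oral 50 or 100 μg/kg; saline-treated rats served as controls. Paw-pressure withdrawal threshold (force ramp 16 g/s) was read at 0 and 3 h. n = 6–8.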

Rattus norvegicus [12] = assay: Antihyperalgesic effects in Wistar rat assessed as reduction of carrageenan-induced paw pressure at 50 ug/kg, po after 3 hrs; assay type: functional, organism-based; in short: as §3
[13] = target: Cannabinoid receptor 1 (Homo sapiens) (UniProt P21554); assay: Antagonist activity at CB1 receptor expressed in HEK293 cells assessed as blockade of Hu210-mediated decrease in secreted alkaline phosphatase activity at 1 uM after 6 hrs relative to control; assay type: functional, cell-based; in short: as §1

Mu-type opioid receptor (Homo sapiens), sequence (P35372 whole entry): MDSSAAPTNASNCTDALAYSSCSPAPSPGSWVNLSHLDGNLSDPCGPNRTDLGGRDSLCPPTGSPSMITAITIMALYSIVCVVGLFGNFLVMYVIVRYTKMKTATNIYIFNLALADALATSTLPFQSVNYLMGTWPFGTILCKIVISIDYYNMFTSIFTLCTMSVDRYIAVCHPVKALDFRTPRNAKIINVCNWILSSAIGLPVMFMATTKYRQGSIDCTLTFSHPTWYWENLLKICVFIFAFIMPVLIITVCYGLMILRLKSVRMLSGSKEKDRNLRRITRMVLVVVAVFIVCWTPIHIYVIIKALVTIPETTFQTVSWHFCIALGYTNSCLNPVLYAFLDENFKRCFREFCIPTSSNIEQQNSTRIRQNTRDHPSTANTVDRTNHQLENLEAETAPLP
Cannabinoid receptor 1 (Rattus norvegicus), sequence (P20272 whole entry): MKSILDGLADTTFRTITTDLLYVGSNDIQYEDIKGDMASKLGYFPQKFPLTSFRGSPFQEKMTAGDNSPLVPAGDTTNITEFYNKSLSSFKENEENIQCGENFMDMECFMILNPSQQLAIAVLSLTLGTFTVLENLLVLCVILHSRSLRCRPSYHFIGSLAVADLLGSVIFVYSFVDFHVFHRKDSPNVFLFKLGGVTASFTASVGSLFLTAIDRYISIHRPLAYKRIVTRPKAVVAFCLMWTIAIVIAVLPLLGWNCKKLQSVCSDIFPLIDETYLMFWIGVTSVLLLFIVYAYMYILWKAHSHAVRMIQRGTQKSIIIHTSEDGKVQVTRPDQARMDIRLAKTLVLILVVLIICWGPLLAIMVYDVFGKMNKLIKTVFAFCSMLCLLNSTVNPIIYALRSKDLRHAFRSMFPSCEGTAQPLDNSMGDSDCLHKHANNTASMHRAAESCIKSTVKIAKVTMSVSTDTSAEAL
Cannabinoid receptor 1 (Homo sapiens), sequence (P21554 whole entry): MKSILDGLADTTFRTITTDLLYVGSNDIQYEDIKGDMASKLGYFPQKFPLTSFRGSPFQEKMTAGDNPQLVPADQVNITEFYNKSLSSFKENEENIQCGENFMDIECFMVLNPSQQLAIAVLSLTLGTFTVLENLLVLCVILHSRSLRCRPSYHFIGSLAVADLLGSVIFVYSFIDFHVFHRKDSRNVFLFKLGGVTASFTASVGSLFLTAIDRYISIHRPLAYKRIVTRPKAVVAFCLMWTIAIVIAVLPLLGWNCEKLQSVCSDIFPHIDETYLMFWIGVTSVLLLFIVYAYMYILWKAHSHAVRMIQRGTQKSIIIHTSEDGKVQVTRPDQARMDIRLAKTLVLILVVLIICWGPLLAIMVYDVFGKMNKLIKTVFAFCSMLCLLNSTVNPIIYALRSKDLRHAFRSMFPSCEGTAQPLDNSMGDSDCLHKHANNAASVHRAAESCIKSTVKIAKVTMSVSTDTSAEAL
Cannabinoid receptor 1, sequence (P20272 whole entry): as the sequence (P20272 whole entry) above
Delta-type opioid receptor (Homo sapiens), sequence (P41143 whole entry): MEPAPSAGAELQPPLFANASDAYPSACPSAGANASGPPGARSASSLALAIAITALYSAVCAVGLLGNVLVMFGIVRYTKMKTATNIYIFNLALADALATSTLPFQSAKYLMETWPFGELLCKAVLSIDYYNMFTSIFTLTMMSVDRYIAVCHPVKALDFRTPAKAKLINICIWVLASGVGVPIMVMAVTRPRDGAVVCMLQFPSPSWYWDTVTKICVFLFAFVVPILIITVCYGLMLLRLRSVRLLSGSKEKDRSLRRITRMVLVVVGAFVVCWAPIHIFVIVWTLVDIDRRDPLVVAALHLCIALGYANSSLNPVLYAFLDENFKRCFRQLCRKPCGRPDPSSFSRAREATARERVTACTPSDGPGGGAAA
Beta-2 adrenergic receptor (Homo sapiens), sequence (P07550 whole entry, looked up): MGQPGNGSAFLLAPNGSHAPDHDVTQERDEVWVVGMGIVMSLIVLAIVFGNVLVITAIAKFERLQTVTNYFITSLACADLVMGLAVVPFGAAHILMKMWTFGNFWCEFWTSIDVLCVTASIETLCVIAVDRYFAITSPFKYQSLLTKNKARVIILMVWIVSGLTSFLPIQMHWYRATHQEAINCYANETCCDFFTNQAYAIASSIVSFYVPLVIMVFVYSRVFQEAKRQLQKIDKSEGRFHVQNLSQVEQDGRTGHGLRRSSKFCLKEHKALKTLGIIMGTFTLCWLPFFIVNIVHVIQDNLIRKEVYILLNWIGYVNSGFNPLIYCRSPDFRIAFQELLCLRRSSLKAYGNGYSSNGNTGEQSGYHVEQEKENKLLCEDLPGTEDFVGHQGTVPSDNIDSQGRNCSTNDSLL

**Q.** With CC(C)C[C@H](NC(=O)[C@H](Cc1ccccc1)NC(=O)[C@H](CCCCN)NC(=O)[C@H](Cc1ccccc1)NC(=O)[C@H](CC(N)=O)NC(=O)[C@@H](NC(=O)[C@@H]1CCCN1)C(C)C)C(=O)N[C@@H](CO)C(=O)N[C@@H](Cc1cnc[nH]1)C(=O)O [HEMOPRESSIN] as the compound, how does the Activity [1] read?
**A.** 0.98

**Q.** And the Activity [2]?
**A.** 103%

**Q.** And the Activity [3]?
**A.** 140%

**Q.** And the Activity [4]?
**A.** Active

**Q.** What about the Activity [5] of the same compound?
**A.** Active

**Q.** What about the EC50 (Cannabinoid receptor 1) of the same compound?
**A.** 0.35 nM

**Q.** What about the Activity [6] of the same compound?
**A.** 0.61

**Q.** What about the Activity [7] of the same compound?
**A.** 103%

**Q.** What about the Activity [8] of the same compound?
**A.** 1.15

**Q.** What about the Activity [9] of the same compound?
**A.** 0.96

**Q.** What about the Activity [10] of the same compound?
**A.** 101%

**Q.** What about the Activity (Rattus norvegicus [11]) of the same compound?
**A.** Active

**Q.** And the Activity (Rattus norvegicus [12])?
**A.** Active

**Q.** What about the Activity [13] of the same compound?
**A.** 1.07
